Only some compounds are listed: those with a hit (about 5.8% of all), similar ones and a draw of the others.
Pf Dd2 inh = P. falciparum Dd2 growth inhibitors, primary screen, SYBR Green fluorescence, single dose replicates; AID 1159554, 2015; activity change, % at 10 µM; 72 h; active compounds read low; hit rate 2.3% among 94,000; in the data active = activity change below about -80%; inconclusive = no clear call, values can overlap the other calls
T cruzi growth-1 = T. cruzi intracellular proliferation inhibitors, primary screen, cell-based, beta-gal Tulahuen parasites, NIH3T3 host, luminescence | inhibition, % at 8.34 µM | hit rate 5.9% among 77,000 | T. cruzi beta-gal in NIH3T3, GalScreen luminescence, 90 h;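 active = mean inhibition above about 93%, with at least 55% of replicates each passing it, limit read from the data, passing the limit was not always enough; inconclusive = only one of those two conditions holds; inactive = neither condition holds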
KDM4C inh = inhibitors of GASC-1 (KDM4C) histone demethylase, primary screen, biochemical, single concentration HTS. hit rate 0.15% among 96,000. Lysine-specific demethylase 4C (Homo sapiens), Q9H3R0. GST-KDM4C 2-372, H3K9me3 peptide, LANCE TR-FRET. AID 720574, 2013. inhibition, % at 12.5 µM;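 active = mean replicate inhibition above about 25%, with at least 55% of replicates also reaching it, limit read from the data, passing the limit was not always enough; inconclusive = only one of those two conditions met; inactive = neither condition met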
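System: N-terminal GST-fused human GASC-1 (KDM4C) fragment, residues 2-372; amount: enzyme final amount 10 nM; incubation: reaction 30 min RT, detection step 1 h RT; medium: HEPES buffer, pH 7.5, plus ascorbate; technique: LANCE TR-FRET, Eu antibody, ULight-streptavidin, EDTA, ex 340 nm, em 618/671 nm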
IDH1 R132H inh = inhibitors of IDH1 R132H reductase, primary screen, biochemical, plate reader, single point; Isocitrate dehydrogenase [NADP] cytoplasmic (Homo sapiens), O75874; diaphorase/resazurin fluorescence, 60 min; inhibition, % at 10 µM; hit rate 0.18% among 70,000; in the data active = inhibition above about 34%; inconclusive = no clear call, values can overlap the other calls; inactive = below about 11%
Target sequence (O75874 whole entry R132H): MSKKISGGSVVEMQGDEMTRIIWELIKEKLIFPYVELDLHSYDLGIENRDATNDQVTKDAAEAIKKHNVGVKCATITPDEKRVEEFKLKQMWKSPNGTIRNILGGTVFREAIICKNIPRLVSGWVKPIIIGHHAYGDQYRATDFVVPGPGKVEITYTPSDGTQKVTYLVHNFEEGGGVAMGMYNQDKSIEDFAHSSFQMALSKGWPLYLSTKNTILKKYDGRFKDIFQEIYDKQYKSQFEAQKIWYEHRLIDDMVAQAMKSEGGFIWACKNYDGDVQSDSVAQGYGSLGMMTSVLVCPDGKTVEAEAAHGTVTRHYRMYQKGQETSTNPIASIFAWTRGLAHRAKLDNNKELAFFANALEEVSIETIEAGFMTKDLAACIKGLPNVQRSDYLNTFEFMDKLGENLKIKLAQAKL
T cruzi growth-2 = T. cruzi intracellular proliferation inhibitors, confirmation, cell-based, NIH3T3 host, beta-gal parasite, luminescence, cherry-pick | hit rate 72% among 5,600 | inhibition, % at 8.35 µM | shares compounds with T cruzi growth-1 | AID 651739, 2012 | T. cruzi beta-gal in NIH3T3, GalScreen luminescence, 90 h;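 active = mean replicate inhibition above about 95% and at least 55% of replicates individually reaching it, limit read from the data; inconclusive = only one of the two criteria is met; inactive = neither criterion is met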
T cruzi growth-3 = inhibitors of intracellular T. cruzi replication, confirmation, NIH3T3 host cells, beta-gal parasites, cherry-pick, set 2; shares compounds with T cruzi growth-1; T. cruzi beta-gal in NIH3T3, GalScreen luminescence, 90 h; inhibition, % at 2.09 µM; hit rate 21% among 5,600;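 active = mean inhibition above about 95%, with at least 55% of replicates also reaching it, limit read from the data; inconclusive = meets just one of the two conditions; inactive = meets neither condition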
NIH3T3 tox = cytotoxicity in mouse NIH/3T3 fibroblasts, confirmation, cytotoxicity control for T. cruzi proliferation inhibitor project, cell-based, cherry-pick, single point. hit rate 14% among 5,600. shares compounds with T cruzi growth-1. NIH/3T3 viability, CellTiter-Glo ATP luminescence, 90 h. cytotoxicity (signal decrease), % at 8.35 µM. AID 651742, 2012;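 active = mean signal decrease across replicates above about 35% based on untreated-well scatter, with enough replicates individually passing, limit read from the data; inconclusive = no rule stated though some were filed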
NIH3T3 tox 2 = NIH/3T3 fibroblast cytotoxicity, confirmation, cytotoxicity control, cell-based, cherry-pick, single point, set 2; inhibition, % at 24.9 µM; hit rate 56% among 5,600; NIH/3T3 viability, CellTiter-Glo ATP luminescence, 90 h; shares compounds with T cruzi growth-1;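 active = mean loss of cell viability signal at or above a set limit, and enough replicates individually reaching it; inconclusive = meets only the mean limit or only the replicate share; inactive = meets neither condition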
Numbers stand for hits; – = inactive; ? = inconclusive; · = not tested or not shown; + = active, no number; ! = repeats disagree.

SMILES	Pf Dd2 inh	T cruzi growth-1	KDM4C inh	IDH1 R132H inh	T cruzi growth-2	T cruzi growth-3	NIH3T3 tox	NIH3T3 tox 2
CC(C)NC(=O)Nc1cccc2c1O[C@H](CN(C)S(=O)(=O)c1ccc(Cl)cc1)[C@@H](C)CN([C@@H](C)CO)C2=O	–	·	–	·	·	·	·	·
O=C(C1CCCC1)N1CC[C@H]2[C@H](CO)Nc3ccc(C4=CCCCC4)cc3[C@H]21	–	·	–	·	·	·	·	·
Cc1cccc(-c2ccc([C@@H]3[C@@H](CO)N4CCCCN(S(=O)(=O)c5cn(C)cn5)C[C@H]34)cc2)c1	–	102	–	·	–	–	–	–
C[C@@H]1CCCCO[C@@H](CN(C)C(=O)Nc2ccc3c(c2)OCO3)[C@@H](C)CN([C@H](C)CO)C(=O)c2cc(NC(=O)CCCN(C)C)ccc2O1	–	110.7	–	·	?	–	–	–
CO[C@H]1CN(C)C(=O)c2ccc(NC(=O)C3CC3)cc2OC[C@@H](C)N(C)C[C@@H]1C	·	·	–	–	·	·	·	·
O=S(=O)(Cc1ccccc1)N1CCCCN2[C@H](CO)[C@H](c3ccc(-c4ccccc4)cc3)[C@H]2C1	–	106	–	·	98	–	54	104
CC(C)NC(=O)N(C)C[C@H]1Oc2cc(-c3ccncc3)ccc2S(=O)(=O)N([C@H](C)CO)C[C@@H]1C	–	107	–	–	–	–	–	–
C[C@H]1CN([C@@H](C)CO)S(=O)(=O)c2ccc(-c3ccncc3)cc2O[C@@H]1CN(C)C(=O)Nc1ccc(F)cc1	–	105	–	59	102	–	–	?
CC(C)NC(=O)N(C)C[C@@H]1Oc2cc(-c3ccncc3)ccc2S(=O)(=O)N([C@H](C)CO)C[C@@H]1C	–	?	–	–	–	–	–	–
N#C[C@@H]1N[C@@H](CO)[C@@H]1c1ccc(-c2ccccc2F)cc1	–	?	–	·	–	–	–	–
O=S(=O)(Nc1ncccn1)c1ccc(NS(=O)(=O)c2cc(Cl)ccc2Cl)cc1	·	·	·	–	·	·	·	·
C[C@H]1CCCCO[C@H](CN(C)C(=O)c2ccncc2)[C@@H](C)CN([C@@H](C)CO)C(=O)c2cc(NC(=O)c3ccncc3)ccc2O1	–	–	–	·	·	·	·	·
Cc1ccc(-c2ccc([C@@H]3[C@H](CO)N4CCCCN(C(=O)c5ccc(F)cc5)C[C@@H]34)cc2)cc1	–	111	–	·	98	–	?	103
Cc1ccccc1S(=O)(=O)N1[C@H](C#N)[C@H](c2ccc(-c3ccccc3)cc2)[C@H]1CO	–	103	–	·	98	–	41	47
CCc1ccc(NC(=O)Cn2cnc3ccccc3c2=O)cc1	·	·	·	–	·	·	·	·
C[C@@H]1CN([C@H](C)CO)S(=O)(=O)c2ccc(C3=CCCC3)cc2O[C@@H]1CN(C)Cc1ccccc1	–	109	–	–	100	–	–	107
COc1ccccc1-c1cnc2c(c1)C(=O)N([C@@H](C)CO)C[C@@H](C)[C@@H](CN(C)Cc1cccc(F)c1)O2	–	?	–	–	–	–	–	52
O=C(O)CCCCCC(=O)N/N=C/c1cc(O)ccc1Br	·	·	·	–	·	·	·	·
C[C@@H]1CN([C@H](C)CO)S(=O)(=O)c2ccc(C#Cc3ccccn3)cc2O[C@@H]1CN(C)Cc1ccc(F)cc1	–	116	–	–	105	–	–	24
CS(=O)(=O)N1[C@@H](C#N)[C@@H](c2ccc(C#CC3CC3)cc2)[C@@H]1CO	–	103.1	–	·	107.4	?	–	–
CC(C)NC(=O)N1[C@H](C#N)[C@H](c2ccc(-c3ccc(F)cc3)cc2)[C@@H]1CO	?	?	–	·	96	109	–	–
COc1ccc2c3c([nH]c2c1)[C@@H](CO)N(C(=O)Nc1ccc(F)cc1)CC31CCN(C(=O)c2ccccn2)CC1	–	·	–	·	·	·	·	·
COc1ccc2c3c([nH]c2c1)[C@H](CO)N(C(=O)Cc1ccccn1)CC31CCN(Cc2ccccn2)CC1	–	·	–	·	·	·	·	·
C[C@@H]1CCCCO[C@H](CN(C)S(=O)(=O)c2ccc(Cl)cc2)[C@H](C)CN([C@H](C)CO)C(=O)c2cc(NC(=O)c3ccncc3)ccc2O1	–	100.8	–	·	99.8	–	38.3	–
CC(=O)O[C@@H]1C[C@@H](C)[C@](O)(CCc2ccoc2)[C@]23CCC[C@](C)(C(=O)OC2)C13 (some centres not stated)	·	·	·	–	·	·	·	·
SMILES	Pf Dd2 inh	T cruzi growth-1	KDM4C inh	IDH1 R132H inh	T cruzi growth-2	T cruzi growth-3	NIH3T3 tox	NIH3T3 tox 2
C[C@@H]1CCCCO[C@H](CN(C)C(=O)CCC(F)(F)F)[C@H](C)CN([C@H](C)CO)C(=O)c2cc(NS(=O)(=O)c3cn(C)cn3)ccc2O1	–	–	–	–	·	·	·	·
CNC[C@H]1Oc2cc(C#CCC3CCCC3)ccc2S(=O)(=O)N([C@H](C)CO)C[C@@H]1C	–	?	–	–	99.2	–	–	106.4
CN(C)CC(=O)Nc1ccc2c(c1)[C@@H]1C[C@H](CC(=O)N3CCc4ccccc4C3)O[C@H](CO)[C@@H]1O2	–	–	–	–	·	·	·	·
O=C(C[C@@H]1C=C[C@@H](NC(=O)c2ccncc2)[C@@H](CO)O1)NCc1ccncn1	–	·	–	·	·	·	·	·
C[C@@H]1CCCCO[C@H](CN(C)Cc2ccc3c(c2)OCO3)[C@H](C)CN([C@H](C)CO)C(=O)c2cc(NC(=O)NC3CCCCC3)ccc2O1	·	107.1	–	·	108.5	–	–	104.4
O=C(C1CC1)N1CC2(C1)[C@H](c1ccccc1)[C@H](CO)N2Cc1nccs1	–	·	–	·	·	·	·	·

Source: PubChem BioAssay
